From ChEMBL document CHEMBL1122809, “Improved synthesis and antitumor activity of 2-bromo-2'-deoxyadenosine” (1984)

Tests used:
L1210 [1] = assay: Antitumor activity expressed as life span was determined against inoculated L1210 leukemia cells (1*10e5) in mice by 11.3 mg/kg dosage of compound (qd (x 3), for days 1, 4, 7); assay type: functional, Mus musculus
How it was run: (§1)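 Female mice (~18 g, housed six per cage) received L1210 cells intraperitoneally on day 0. Drug was made fresh and injected at 0.01 mL/g; the stated dose is per injection. Controls received the same volume of 0.154 M NaCl. Survival was followed, with deaths assigned to tumour by necropsy or to drug toxicity by set criteria. Life span is given as mean ± SD.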

L1210 [2] = assay: Antitumor activity expressed as life span was determined against inoculated L1210 leukemia cells (1*10e5) in mice by 17.3 mg/kg dosage of compound (qd (x 3), for days 1,5,9); assay type: functional, Mus musculus; how it was run: as §1
L1210 [3] = assay: Antitumor activity expressed as life span was determined against inoculated L1210 leukemia cells (1*10e5) in mice by 22.5 mg/kg dosage of compound (qd (x 3), for days 1, 4, 7); assay type: functional, Mus musculus; how it was run: as §1
L1210 [4] = assay: Antitumor activity expressed as life span was determined against inoculated L1210 leukemia cells (1*10e5) in mice by 22.5 mg/kg dosage of compound (qd (x 3), for days 1,5,9); assay type: functional, Mus musculus; how it was run: as §1
L1210 [5] = assay: Antitumor activity expressed as life span was determined against inoculated L1210 leukemia cells (1*10e5) in mice by 45 mg/kg dosage of compound (qd (x 3), for days 1,5,9); assay type: functional, Mus musculus; how it was run: as §1
L1210 [6] = assay: Antitumor activity expressed as life span was determined against inoculated L1210 leukemia cells (1*10e6) in mice by 11.3 mg/kg dosage of compound (qd (x 3), for days 1, 4, 7); assay type: functional, Mus musculus; how it was run: as §1
L1210 [7] = assay: Antitumor activity expressed as life span was determined against inoculated L1210 leukemia cells (1*10e6) in mice by 11.3 mg/kg dosage of compound (qd (x 3), for days 1, 4, 7,10,13,16); assay type: functional, Mus musculus; how it was run: as §1
L1210 [8] = assay: Antitumor activity expressed as life span was determined against inoculated L1210 leukemia cells (1*10e6) in mice by 110 mg/kg dosage of compound (qd (x 3), for days 1- 7); assay type: functional, Mus musculus; how it was run: as §1
M5076 [9] = assay: Antitumor activity was evaluated by measuring mean life span in tumor (M5076) inoculated mice at 11.3 mg/kg (qd3hx8),days 1-34; assay type: functional, Mus musculus
How it was run: (§2)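 Female mice of about 18 g received subcutaneous M5076 implants matching those used for serial passage. Drug was freshly prepared and injected at 0.01 mL/g every 3 h (×8) on every 3rd day from day 1 to day 34, with the dose stated per injection. Controls received 0.154 M NaCl. Groups held 18 mice (11 in one group). Mean life span was reported as mean ± SD, and tumor volume was also assessed.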

L1210 [10] = assay: Antitumor activity expressed percentage increase in life span was determined against inoculated L1210 leukemia cells (1*10e6) in mice by 11.3 mg/kg dosage of compound (qd (x 3), for days 1, 4, 7,10,13,16); assay type: functional; settings: Mus musculus
How it was run: (§3)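 L1210 cells were given intraperitoneally to female mice (~18 g). Freshly prepared drug was injected at 0.01 mL/g, dose per injection, and saline-injected controls were run. The end point was duration of survival. ILS was calculated as percent increase in mean life span over controls. Mice surviving 60 days or more counted as long-term survivors, scored as 60 days.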

L1210 [11] = assay: Antitumor activity expressed as life span was determined against inoculated L1210 leukemia cells (1*10e6) in mice by 90 mg/kg dosage of compound (qd (x 3), for days 1, 4, 7); assay type: functional, Mus musculus; how it was run: as §1
L1210 [12] = assay: Antitumor activity expressed as life span was determined against inoculated L1210 leukemia cells (1*10e6) in mice by 22.5 mg/kg dosage of compound (qd (x 3), for days 1, 4, 7); assay type: functional, Mus musculus; how it was run: as §1
L1210 [13] = assay: Antitumor activity expressed as life span was determined against inoculated L1210 leukemia cells (1*10e6) in mice by 45 mg/kg dosage of compound (qd (x 3), for days 1, 4, 7); assay type: functional, Mus musculus; how it was run: as §1
L1210 [14] = assay: Antitumor activity expressed as life span was determined against inoculated L1210 leukemia cells (1*10e6) in mice by 5.6 mg/kg dosage of compound (qd (x 3), for days 1, 4, 7); assay type: functional, Mus musculus; how it was run: as §1
L1210 [15] = assay: Antitumor activity expressed percentage increase in life span was determined against inoculated L1210 leukemia cells (1*10e5) in mice by 11.3 mg/kg dosage of compound (qd (x 3), for days 1, 4, 7); assay type: functional; settings: Mus musculus; how it was run: as §3
L1210 [16] = assay: Antitumor activity expressed percentage increase in life span was determined against inoculated L1210 leukemia cells (1*10e5) in mice by 22.5 mg/kg dosage of compound (qd (x 3), for days 1, 4, 7); assay type: functional; settings: Mus musculus; how it was run: as §3
L1210 [17] = assay: Antitumor activity expressed percentage increase in life span was determined against inoculated L1210 leukemia cells (1*10e6) in mice by 30 mg/kg dosage of compound (qd (x 3), for days 1- 7); assay type: functional; settings: Mus musculus; how it was run: as §3
M5076 [18] = assay: Antitumor activity was evaluated by measuring mean life span in tumor (M5076) inoculated mice at 22.5 mg/kg (qd3hx8),days 1-34; assay type: functional, Mus musculus; how it was run: as §2
L1210 [19] = assay: Antitumor activity expressed percentage increase in life span was determined against inoculated L1210 leukemia cells (1*10e6) in mice by 5.6 mg/kg dosage of compound (qd (x 3), for days 1, 4, 7,10,13,16); assay type: functional; settings: Mus musculus
L1210 [20] = assay: Antitumor activity expressed percentage increase in life span was determined against inoculated L1210 leukemia cells (1*10e6) in mice by 70 mg/kg dosage of compound (qd (x 3), for days 1-7); assay type: functional; settings: Mus musculus
How it was run: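 Female mice of about 18 g (BDF1, DBA/2 or C57Bl/6 stocks used) were inoculated intraperitoneally with 1 × 10^6 L1210 cells. Freshly prepared drug was given once daily from about 24 h after inoculation at 0.01 mL/g, with the dose stated per injection. Controls received 0.154 M NaCl, and groups held 6 mice. %ILS was taken from mean survival, with mice alive at 60 days or more counted as 60 days.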

L1210 [21] = assay: Antitumor activity expressed as life span was determined against inoculated L1210 leukemia cells (1*10e6) in mice by 70 mg/kg dosage of compound (qd (x 3), for days 1, 4, 7); assay type: functional, Mus musculus; how it was run: as §1
L1210 [22] = assay: Antitumor activity expressed as life span was determined against inoculated L1210 leukemia cells (1*10e6) in mice by 70 mg/kg dosage of compound (qd (x 3), for days 1- 7); assay type: functional, Mus musculus; how it was run: as §1
B16 melanoma (mouse) [23] = assay: Antitumor activity expressed percentage increase in life span was determined against inoculated B16 melanoma in mice by 22.5 mg/kg dosage of compound (qd3hx8), for days 1,4,7,10
B16 melanoma (mouse) [24] = assay: Antitumor activity expressed percentage increase in life span was determined against inoculated B16 melanoma in mice by 22.5 mg/kg dosage of compound (qd3hx8), for days 1,4,7,10,13,16
L1210 [25] = assay: Antitumor activity expressed as life span was determined against inoculated L1210 leukemia cells (1*10e5) in mice by 5.6 mg/kg dosage of compound (q 3 h (x 8), for days 1, 4, 7,10,13,16)

Compound `Nc1nc(Br)nc2c1ncn2[C@H]1C[C@H](O)[C@@H](CO)O1` has a Life span (L1210 [1]) of 14.33 days, a Life span (L1210 [2]) of 14 days and a Life span (L1210 [3]) of 23.75 days. It also gave a Life span (L1210 [4]) of 21.42 days, a Life span (L1210 [5]) of 37.73 days and a Life span (L1210 [6]) of 12.92 days. For the same compound, the Life span (L1210 [7]) was 13.17 days, the Life span (L1210 [8]) was 4.17 days and the Life span (M5076 [9]) was 39.72 days. It also gave an ILS at 11.3 mg/kg (L1210 [10]) of 86%, a Life span (L1210 [11]) of 7 days and a Life span (L1210 [12]) of 15 days. For the same compound, the Life span (L1210 [13]) was 13.5 days, the Life span (L1210 [14]) was 11.08 days and the ILS at 11.3 mg/kg (L1210 [15]) was 95%. For the same compound, the ILS at 22.5 mg/kg (L1210 [16]) was 224%, the ILS at 30 mg/kg (L1210 [17]) was 21% and the Life span (M5076 [18]) was 46.41 days. The ILS at 5.6 mg/kg (L1210 [19]) was 48%, the ILS at 70 mg/kg (L1210 [20]) was 11% and the Life span (L1210 [21]) was 6.5 days. The Life span (L1210 [22]) was 7 days, the ILS at 22.5 mg/kg (B16 melanoma (mouse) [23]) was 50% and the ILS at 22.5 mg/kg (B16 melanoma (mouse) [24]) was 10%. The Life span (L1210 [25]) was 11.83 days.
